According to publication PMC5542862 (Microcirculation (New York, N.Y. : 1994), 2017):
Like-named read-outs stand apart in the source and are kept apart here.

Columns and labels:
[1] = system: arcade and terminal arterioles of the hamster cheek pouch; type: in vivo; conditions: for Effect of beta-adrenergic blockade on dilation (in words): propranolol 10^−6M in tissue bath; for Control Dose Max dilation / Control (%) Max dilation / Dose range of vasodilation: quiescent tissue; for Control Dose Max dilation: 60-second micropipette exposure; for Control (%) Max dilation: at the dose of max dilation; for Effect of muscarinic blockade on vasoactivity (in words): atropine 10^−7 M in tissue bath; for Dose range of vasodilation: mucocutaneous microvasculature
How it was run: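 Adult male hamsters were anaesthetised with pentobarbital (70 mg/kg), tracheostomised and kept at 37 °C. The left cheek pouch was superfused with 37 °C bicarbonate-buffered saline and rested 30 min. Test compound was given by micropipette (10–20 μm tip, with FITC-dextran 10−6M) at the arcade–terminal junction for 60 s, then 5 min recovery. One full concentration series per site, 2–4 sites ≥1000 μm apart. Fractional diameter change = (baseline−peak)/baseline; repeated-measures ANOVA.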

[2] = system: PDGF-BB; conditions: Lin, et al., 2014, Zhu; cited from earlier work
[3] = system: arcade and terminal arterioles of the hamster cheek pouch; assay: Hamster cheek pouch intravital microscopy, nitrosative stress model; type: in vivo; conditions: for Effect of nitrosative stress on the concentration response (in words): SNP 10^−4M in tissue bath for 2 minutes; for Stress (%) Max dilation: after stress, at the dose of max dilation; for Vasoactive response after stress compared with before (in words): nitrosative stress, agent 10^−4M by micropipette, n=35
How it was run: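 Anaesthetised male hamster cheek pouch, superfused with 37 °C bicarbonate saline. Stress: SNP 10−4M washed into the bath for 2 min, with endothelial dysfunction checked by micropipette acetylcholine 10−4M. Test compound was given by micropipette for 60 s with 5 min recovery, 15 min–3 h after stress, at most four exposures per site. Response = (baseline−peak)/baseline from video; repeated-measures ANOVA, unpaired t-test.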

[4] = system: PDGF-BB; conditions: cited from earlier work; for Kd: read-out: KD for PDGF-BB binding
[5] = system: adult human dermal fibroblasts; conditions: cited from earlier work
[6] = system: thermal burn injury progression; conditions: rat hot comb model; cited from earlier work
[7] = system: arcade and terminal arterioles of the hamster cheek pouch; type: in vivo; conditions: 20s, 50 °C, within 500 μm of heat rim
How it was run: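 In the superfused cheek pouch of anaesthetised male hamsters, a thermocouple-controlled microcautery Pt wire (300 μm) applied 50 °C for 20 s. After 15 min, micropipette exposures (60 s, 5 min recovery) were mapped to 1000 μm from the heat rim; only sites within 500 μm are reported. Diameter change = (baseline−peak)/baseline from video; repeated-measures ANOVA or unpaired t-test, α 0.05.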

YILRWRPK [P18]
Effect of beta-adrenergic blockade on dilation (in words) ([1]; arcade and terminal arterioles): prevented vasodilation | Control Dose Max dilation ([1]; terminal arterioles): 10^−8M | Control (%) Max dilation ([1]; terminal arterioles): 26% | FN/PDGF-BB binding inhibition [2]: 26%

RWRPK [P37]
Effect of beta-adrenergic blockade on dilation (in words) ([1]; arcade and terminal arterioles): prevented vasodilation | Control (%) Max dilation ([1]; terminal arterioles): 19% | FN/PDGF-BB binding inhibition [2]: 0.0% | Effect of nitrosative stress on the concentration response (in words) [3]: left shift | Stress (%) Max dilation [3]: 45%

PSHISKYILRWRPK [EVA-1, epiviosamine-1]
Effect of muscarinic blockade on vasoactivity (in words) [1]: no effect | Effect of beta-adrenergic blockade on dilation (in words) ([1]; arcade and terminal arterioles): prevented vasodilation | Dose range of vasodilation [1]: 10^−9–10^−8 M | Control Dose Max dilation ([1]; terminal arterioles): 10^−9M | Control (%) Max dilation ([1]; terminal arterioles): 22% | Dose range binding PDGF-BB [4]: 10^−8–10^−7 M | Kd [4]: 200 nM | FN/PDGF-BB binding inhibition [2]: 95.5% | Dose conferring survival activity [5]: 10^−7 M | Effect of nitrosative stress on the concentration response (in words) [3]: left shift | Stress (%) Max dilation [3]: 32% | Effect on thermal burn injury progression (in words) [6]: limits thermal burn injury progression | Dilation at 10^−8M after thermal stress (in words) ([7]; arcade arterioles): reversed to constriction | Response to sub-nanomolar dose after thermal stress (in words) ([7]; both arteriolar types): significant vasodilation | Dilation at 10^−8M after thermal stress (in words) ([7]; terminal arterioles): eliminated

LRWRPK [P39]
Control (%) Max dilation ([1]; terminal arterioles): 8% | FN/PDGF-BB binding inhibition [2]: 0.0%

CC(C)NCC(O)c1ccc(O)c(O)c1 (stereo not drawn) [isoproterenol, reference compound]
Diameter change, fractional change from baseline ([1]; arcade arterioles, isoproterenol 10^−7M with propranolol (10^−6M), mean ± SD, n=23 sites): 0.00±0.11 | Diameter change, fractional change from baseline ([1]; arcade arterioles, isoproterenol 10^−7M, no blocker, mean ± SD, n=23 sites): 0.41±0.3 | Diameter change, fractional change from baseline ([1]; terminal arterioles, isoproterenol 10^−6M with carazolol 10^−9M, mean+sem, significant constriction): −0.50+0.15 | Diameter change, fractional change from baseline ([1]; terminal arterioles, isoproterenol 10^−7M with propranolol (10^−6M), mean ± SD, n=23 sites): 0.01±0.00 | Diameter change, fractional change from baseline ([1]; terminal arterioles, isoproterenol 10^−7M, no blocker, mean ± SD, n=23 sites): 0.43±0.34

nitroprusside [reference compound]
Vasoactive response after stress compared with before (in words) [3]: not compromised

ILRWRPK [P7]
Effect of muscarinic blockade on vasoactivity (in words) [1]: no effect | Effect of beta-adrenergic blockade on dilation (in words) ([1]; arcade and terminal arterioles): prevented vasodilation | Dose range of vasodilation [1]: 10^−9–10^−8 M | Control Dose Max dilation ([1]; terminal arterioles): 10^−8M | Control (%) Max dilation ([1]; terminal arterioles): 28% | Kd [4]: 1000 nM | FN/PDGF-BB binding inhibition [2]: 0.1% | Effect of nitrosative stress on the concentration response (in words) [3]: left shift | Stress (%) Max dilation [3]: 29%

Nc1ncnc2c1ncn2[C@@H]1O[C@H](CO)[C@@H](O)[C@H]1O [adenosine, reference compound]
Diameter change, fractional change from baseline ([1]; arcade arterioles, adenosine 10^−4 M, mean ± SD): 0.54±0.35 | Diameter change, fractional change from baseline ([1]; terminal arterioles, adenosine 10^−4 M, mean ± SD): 0.60±0.43 | Vasoactive response after stress compared with before (in words) [3]: compromised

CNC[C@H](O)c1cccc(O)c1 [phenylephrine, reference compound]
Diameter change, fractional change from baseline ([1]; arcade arterioles, phenylephrine 10^−5M, no blocker, mean ± SD, n=23 sites): −0.52±0.18 | Diameter change, fractional change from baseline ([1]; arcade arterioles, phenylephrine 10^−6M, mean ± SD): −0.53±0.18 | Diameter change, fractional change from baseline ([1]; terminal arterioles, phenylephrine 10^−5M, no blocker, mean ± SD, n=23 sites): −0.48±0.16 | Diameter change, fractional change from baseline ([1]; terminal arterioles, phenylephrine 10^−6M, mean ± SD): −0.48±0.16 | Vasoactive response after stress compared with before (in words) [3]: unaffected

CC(=O)OCC[N+](C)(C)C [acetylcholine, reference compound]
Diameter change, fractional change from baseline ([1]; arcade arterioles, acetylcholine 10^−4M with atropine (10^−7 M), mean ± SD, n=26 sites): 0.03±0.15 | Diameter change, fractional change from baseline ([1]; arcade arterioles, acetylcholine 10^−4M, no blocker, mean ± SD, n=26 sites): 0.50±0.36 | Diameter change, fractional change from baseline ([1]; terminal arterioles, acetylcholine 10^−4M with atropine (10^−7 M), mean ± SD, n=26 sites): 0.03±0.10 | Diameter change, fractional change from baseline ([1]; terminal arterioles, acetylcholine 10^−4M, no blocker, mean ± SD, n=26 sites): 0.49±0.28

FN: Full-length plasma fibronectin
Vasoactive response in quiescent tissue (in words) ([1]; arcade and terminal arterioles, 10^−16–10^−4M by micropipette, N=5–8 per peptide): induced only vasodilation | Effect of muscarinic blockade on vasoactivity (in words) [1]: no effect | Effect of combined alpha- and beta-adrenergic blockade (in words) ([1]; phentolamine 10^−5M plus propranolol 10^−6M): eliminated only the vasodilation with the peptides and not FN | Effect of beta-adrenergic blockade on dilation (in words) ([1]; arcade and terminal arterioles): significantly diminished dilation
